Data from ChEMBL document CHEMBL4024754, “Development of Potent, Protease-Resistant Agonists of the Parathyroid Hormone Receptor with Broad β Residue Distribution” (J Med Chem, 2017).
Activity calls are given as the source filed them. No cut-off for these calls is given here. Numbered stars: 1 amine (or outer) side, 2 acyl side, 3 side chain; on linkers, the order of the positions; unused ones are H or OH. Square brackets hold non-standard residues; d marks the D form. Peptide text beside a SMILES is read from it. * marks the point of attachment. NH(1S,2S-2-CONH2-cPent) = NC(=O)[C@H]1CCC[C@@H]1N*; X1 = O=C([C@H]1CCC[C@@H]1N[*:1])[*:2]; X2 = O=C([C@H]1CNC[C@@H]1N[*:1])[*:2]

Legend:
[1] = test system: Mus musculus; test: In vivo induction of excessive bloodstream calcium concentration in CD1 mouse at 20 nmol/kg, sc after 2 hrs by Ca2+/pH analyzer; assay type: organism-based
In short: (§1)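 Female CD1 mice (9−12 weeks), n = 5, given 20 nmol/kg subcutaneously in 10 mM citrate/150 mM NaCl/0.05% Tween-80, pH 5.0. Tail vein blood taken before and at times after dosing. Ca2+ measured by Ca2+/pH analyzer. One-way ANOVA with Dunnett's test vs vehicle. Mean ± SEM.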

[2] = molecular target: T1, Parathyroid hormone/parathyroid hormone-related peptide receptor (Homo sapiens) (UniProt Q03431); test: Displacement of [125I]-PTH(1 to 34 residues) from R0 state of human PTHR1 expressed in African green monkey COS7 cell membranes incubated for >1 hr in presence of GTPgammaS by gamma radiation method
T1 sequence (whole entry): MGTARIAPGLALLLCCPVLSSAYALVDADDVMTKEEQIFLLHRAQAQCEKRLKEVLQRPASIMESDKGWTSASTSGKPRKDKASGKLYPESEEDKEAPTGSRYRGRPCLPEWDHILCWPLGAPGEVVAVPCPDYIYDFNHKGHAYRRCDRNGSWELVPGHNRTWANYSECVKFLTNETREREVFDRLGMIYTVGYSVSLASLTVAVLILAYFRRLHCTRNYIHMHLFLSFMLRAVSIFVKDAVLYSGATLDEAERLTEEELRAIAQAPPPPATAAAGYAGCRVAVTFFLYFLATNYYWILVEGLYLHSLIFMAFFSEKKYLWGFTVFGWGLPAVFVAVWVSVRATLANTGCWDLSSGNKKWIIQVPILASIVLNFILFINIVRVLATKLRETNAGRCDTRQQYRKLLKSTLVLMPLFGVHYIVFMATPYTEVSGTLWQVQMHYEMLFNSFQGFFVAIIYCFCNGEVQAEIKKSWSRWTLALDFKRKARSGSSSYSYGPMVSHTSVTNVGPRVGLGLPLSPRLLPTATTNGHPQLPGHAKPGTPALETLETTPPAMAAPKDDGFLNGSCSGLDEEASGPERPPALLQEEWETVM

[3] = test system: Mus musculus; test: In vivo induction of excessive bloodstream calcium concentration in CD1 mouse at 20 nmol/kg, sc up to 2 hrs by Ca2+/pH analyzer; assay type: organism-based; in short: as §1
[4] = molecular target: T1, Parathyroid hormone/parathyroid hormone-related peptide receptor (Homo sapiens); test: Agonist activity at human PTH1 receptor expressed in human GP2.3 cells assessed as induction of cAMP after 12 to 20 mins by luciferase reporter gene assay relative to PTH(1 to 34 residues)-NH2; assay type: functional, cell-based
[5] = test system: Blood; test: Drug level in CD1 mouse blood at 20 nmol/kg, sc measured up to 2 hrs; assay type: ADME, organism-based; conditions: in vivo
In short: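 Female CD1 mice, n = 5, 20 nmol/kg subcutaneously in citrate/NaCl/Tween-80 vehicle, pH 5.0. 2 μL serum from timed bleeds, mixed with CO2-independent medium, added to GP2.3 cells. Luminescence converted to peptide concentration via a standard curve.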

[6] = molecular target: T1, Parathyroid hormone/parathyroid hormone-related peptide receptor (Homo sapiens); test: Agonist activity at human PTH1 receptor expressed in human GP2.3 cells assessed as induction of cAMP at 0.1 to 100 nM preincubated with protease activity quenched SGF up to 4 hrs followed by compound transfer to GP2.3 cells by luciferase reporter gene assay; assay type: functional, cell-based
In short: (§2)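 Control samples: simulated gastric fluid neutralized with 10× PBS, or intestinal fluid mixed with acetonitrile/TFA quench solution, before adding peptide. Gastric controls held up to 4 h. Then diluted and tested on luciferin-loaded GP2.3 cells at 100−0.1 nM final, alongside freshly prepared peptide.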

[7] = Drug metabolism in Sprague-Dawley rat kidney homogenates assessed as protease-mediated metabolite formation at 12 uM after 5 mins by MALDI-TOF-MS analysis; assay type: ADME, tissue-based; conditions: tissue homogenate
In short: (§3)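 Perfused female Sprague-Dawley kidney homogenate in 50 mM Tris-HCl pH 7.4, diluted to 2.5 mg protein/mL. Peptide spiked at 50 μg/mL (~12 μM) and incubated at 37 °C. Timed samples quenched with equal volume 1% TFA, centrifuged, dried, reconstituted in 0.1% formic acid, mixed with DHB matrix. Fragments identified by MALDI-TOF MS.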

[8] = Drug metabolism in Sprague-Dawley rat kidney homogenates assessed as protease mediated-drug degradation at 12 uM up to 15 mins by MALDI-TOF-MS analysis; assay type: ADME, tissue-based; conditions: tissue homogenate; in short: as §3
[9] = molecular target: T1, Parathyroid hormone/parathyroid hormone-related peptide receptor (Homo sapiens); test: Agonist activity at human PTH1 receptor expressed in human GP2.3 cells assessed as induction of cAMP at 0.1 to 100 nM preincubated with protease activity quenched SIF followed by compound transfer to GP2.3 cells by luciferase reporter gene assay; assay type: functional, cell-based; in short: as §2
[10] = molecular target: T1, Parathyroid hormone/parathyroid hormone-related peptide receptor (Homo sapiens); test: Agonist activity at human PTH1 receptor expressed in human GP2.3 cells assessed as induction of cAMP at 0.1 to 100 nM preincubated with SIF for 10 mins followed by compound transfer to GP2.3 cells by luciferase reporter gene assay; assay type: functional, cell-based
In short: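 Simulated intestinal fluid containing pancreatin, pH 6.8, prepared fresh and kept at 37 °C. Peptide incubated in it as for gastric fluid. Quenched 1:1 with 50% acetonitrile/1% TFA. Quenched samples serially diluted in CO2-independent medium and applied to luciferin-preloaded GP2.3 cells at 100−0.1 nM final. Luminescence read. Two technical replicates.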

[11] = molecular target: T1, Parathyroid hormone/parathyroid hormone-related peptide receptor (Homo sapiens); test: Agonist activity at human PTH1 receptor expressed in human GP2.3 cells assessed as induction of cAMP at 0.1 to 100 nM preincubated with SGF for 5 secs followed by compound transfer to GP2.3 cells by luciferase reporter gene assay; assay type: functional, cell-based
In short: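 Quenched at set times with 10× PBS, diluted into CO2-independent medium, serially 1:10, then added to confluent GP2.3 cells (HEK293, hPTHR1 plus Glosensor cAMP reporter) preloaded 30 min with 0.5 mM D-luciferin. Final 100–0.1 nM. Luminescence read; two technical replicates; variable-slope sigmoidal fit.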

[12] = molecular target: T1, Parathyroid hormone/parathyroid hormone-related peptide receptor (Homo sapiens); test: Agonist activity at extracellular domain truncate human PTH1 receptor expressed in GD5 cells assessed as induction of cAMP after 12 to 20 mins by luciferase reporter gene assay; assay type: functional, cell-based
In short: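 HEK293-derived lines stably expressing Glosensor cAMP reporter plus full-length human PTHR1 (GP2.3) or ECD-truncated PTHR1 (GD5). Confluent monolayers preincubated at room temperature in CO2-independent medium with 0.5 mM D-luciferin until baseline stable (30 min), then varied agonist concentrations added. Maximal luminescence (12−20 min) used for sigmoidal variable-slope fits.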

[13] = Half life in Sprague-Dawley rat kidney homogenates at 12 uM by HPLC-MS analysis; assay type: ADME, tissue-based
In short: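 Kidney homogenate (2.5 mg protein/mL, pH 7.4 Tris) spiked with peptide at 50 μg/mL (~12 μM), 37 °C, sampled 0−120 min. […] C18 UHPLC–Orbitrap MS quantified via y32 ion area ratio against calibration standards. Exponential decay fit, mean ± SD of two replicates.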

[14] = Drug metabolism in Sprague-Dawley rat kidney homogenates assessed as protease mediated-drug degradation at 12 uM up to 5 mins by MALDI-TOF-MS analysis; assay type: ADME, tissue-based; conditions: tissue homogenate; in short: as §3
[15] = Stability in simulated gastric fluid assessed as pig pepsin-mediated proteolysis at 40 uM after 5 secs by RP-HPLC analysis; assay type: ADME, Sus scrofa; conditions: isolated protein, 5 s
In short: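 Proteolysis quenched by transfer into 10× PBS, pH 7.4, giving 40 μM peptide. Analysed by analytical C18 RP-HPLC, 10–60% acetonitrile/0.1% TFA over 50 min. Intact peptide quantified by integrating its peak. Duplicate reactions run concurrently, standard deviation.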

inhibition [2] | fold change (FC) [4] | Drug uptake [5] | Activity [6] | Drug metabolism [7] | Drug metabolism [8] | Activity [9] | Activity [10] | Activity [11] | Activity [12] | half-life at 12 µM [13] [min] | Drug metabolism [14] | Stability [15] | SMILES | Activity [1] | Activity [3]
Active | 3.2 | Active | – | – | – | – | – | – | – | – | – | – | CC[C@H](C)[C@H](NC(=O)[C@H](CCC(=O)O)NC(=O)[C@H](CO)NC(=O)[C@@H](NC(=O)[C@@H](N)CO)C(C)C)C(=O)N[C@@H](CCC(N)=O)C(=O)N[C@@H](CC(C)C)C(=O)N[C@@H](CCSC)C(=O)N[C@@H](Cc1cnc[nH]1)C(=O)N[C@@H](CC(N)=O)C(=O)N[C@@H](CC(C)C)C(=O)NCC(=O)N[C@@H](CCCCN)C(=O)N[C@H]1CCC[C@@H]1C(=O)N[C@@H](CC(C)C)C(=O)N[C@@H](CC(N)=O)C(=O)N[C@@H](CO)C(=O)N[C@H]1CCC[C@@H]1C(=O)N[C@@H](CCC(=O)O)C(=O)N[C@@H](CCCNC(=N)N)C(=O)N[C@H](C(=O)N[C@H]1CNC[C@@H]1C(=O)N[C@@H](Cc1c[nH]c2ccccc12)C(=O)N[C@@H](CC(C)C)C(=O)N[C@@H](CCCNC(=N)N)C(=O)N[C@H]1CNC[C@@H]1C(=O)N[C@@H](CCCCN)C(=O)N[C@@H](CC(C)C)C(=O)N[C@@H](CCC(N)=O)C(=O)N[C@H]1CCC[C@@H]1C(=O)N[C@H](C(=O)N[C@@H](Cc1cnc[nH]1)C(=O)N[C@@H](CC(N)=O)C(=O)N[C@H]1CCC[C@@H]1C(N)=O)C(C)C)C(C)C (H-SVSEIQLMHNLGK[X1]LNS[X1]ERV[X2]WLR[X2]KLQ[X1]VHN-{NH(1S,2S-2-CONH2-cPent)}) | Non-Toxic | Toxic
Active | – | – | Active | Metabolite_Detected | Metabolite_Detected | Active | inactive | inactive | Active | 1.9 | Metabolite_Detected | Unstable | CC[C@H](C)[C@H](NC(=O)[C@H](CCC(=O)O)NC(=O)[C@H](CO)NC(=O)[C@@H](NC(=O)[C@@H](N)CO)C(C)C)C(=O)N[C@@H](CCC(N)=O)C(=O)N[C@@H](CC(C)C)C(=O)N[C@@H](CCSC)C(=O)N[C@@H](Cc1cnc[nH]1)C(=O)N[C@@H](CC(N)=O)C(=O)N[C@@H](CC(C)C)C(=O)NCC(=O)N[C@@H](CCCCN)C(=O)N[C@@H](Cc1cnc[nH]1)C(=O)N[C@@H](CC(C)C)C(=O)N[C@@H](CC(N)=O)C(=O)N[C@@H](CO)C(=O)N[C@@H](CCSC)C(=O)N[C@@H](CCC(=O)O)C(=O)N[C@@H](CCCNC(=N)N)C(=O)N[C@H](C(=O)N[C@@H](CCC(=O)O)C(=O)N[C@@H](Cc1c[nH]c2ccccc12)C(=O)N[C@@H](CC(C)C)C(=O)N[C@@H](CCCNC(=N)N)C(=O)N[C@@H](CCCCN)C(=O)N[C@@H](CCCCN)C(=O)N[C@@H](CC(C)C)C(=O)N[C@@H](CCC(N)=O)C(=O)N[C@@H](CC(=O)O)C(=O)N[C@H](C(=O)N[C@@H](Cc1cnc[nH]1)C(=O)N[C@@H](CC(N)=O)C(=O)N[C@@H](Cc1ccccc1)C(N)=O)C(C)C)C(C)C | Non-Toxic | –
